In assay [1] the test system is Streptococcus intermedius. The assay is described as follows: Antimicrobial activity against Streptococcus intermedius SI006 biofilm harboring luxS mutant gene assessed as biofilm bacterial count at 0.02 ug/ml in presence of 0.8 nM autoinducer 4,5-dihydroxy-2,3-pentanedione (Rvb =413.7 +/- 24.47 10^5 CFU/ml). The format is functional.
Assay [2] relates to Streptococcus intermedius. The assay is described as follows: Antimicrobial activity against Streptococcus intermedius SI006 biofilm harboring luxS mutant gene assessed as biofilm bacterial count at 0.06 ug/ml (Rvb =310.8 +/- 17.10 10^5 CFU/ml). The format is functional.
For assay [3], the system named is Streptococcus intermedius. The experiment in a line: Antimicrobial activity against Streptococcus intermedius SI006 planktonic cells harboring luxS mutant gene assessed as bacterial count at 0.12 ug/ml (Rvb =798.3 +/- 37.09 10^8 CFU/ml). The format is functional.
Assay [4] relates to Streptococcus intermedius. The assay is described as follows: Antimicrobial activity against Streptococcus intermedius NCTC 11324 assessed as growth inhibition at 0.16 ug/ml. The format is functional. The gist of the method:
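Broth microdilution MIC in ultra-low-binding 96-well plates, inoculum ≈4 × 10^5. Growth was read at 595 nm, and the MIC was taken as the lowest antibiotic concentration inhibiting growth.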

For assay [5], the system named is Streptococcus intermedius. The experiment in a line: Antimicrobial activity against Streptococcus intermedius SI006 biofilm harboring luxS mutant gene assessed as biofilm bacterial count at 0.02 ug/ml (Rvb =310.8 +/- 17.10 10^5 CFU/ml). The format is functional.
In assay [6] the test system is Streptococcus intermedius. The assay is described as follows: Antimicrobial activity against Streptococcus intermedius SI006 planktonic cells harboring luxS mutant gene assessed as bacterial count at 0.10 ug/ml (Rvb =798.3 +/- 37.09 10^8 CFU/ml). The format is functional.
The test system of assay [7] is Streptococcus intermedius. The experiment in a line: Antimicrobial activity against Streptococcus intermedius SI006 biofilm harboring luxS mutant gene assessed as biofilm bacterial count at 0.06 ug/ml in presence of 0.8 nM autoinducer 4,5-dihydroxy-2,3-pentanedione (Rvb =413.7 +/- 24.47 10^5 CFU/ml). The format is functional.
Assay [8] relates to Streptococcus intermedius. The experiment in a line: Antimicrobial activity against Streptococcus intermedius SI006 planktonic cells harboring luxS mutant gene assessed as bacterial count at 0.12 ug/ml in presence of 0.8 nM autoinducer 4,5-dihydroxy-2,3-pentanedione (Rvb =793.3 +/- 42.40 10^8 CFU/ml). The format is functional.
Assay [9] has as its system Streptococcus intermedius. The assay is described as follows: Antimicrobial activity against Streptococcus intermedius SI006 biofilm harboring luxS mutant gene assessed as biofilm bacterial count at 0.04 ug/ml (Rvb =310.8 +/- 17.10 10^5 CFU/ml). The format is functional.
For assay [10], the system named is Streptococcus intermedius. The assay is described as follows: Antimicrobial activity against Streptococcus intermedius NCTC 11324 planktonic cells assessed as bacterial count at 0.08 ug/ml (Rvb =771.7 +/- 35.14 10^8 CFU/ml). The format is functional. The gist of the method:
(§1)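 Planktonic wild-type cells were inoculated at ≈4 × 10^5 CFU/ml in TSB in ultra-low-binding plates. Media were without or with ampicillin (0.02 to 0.14 μg/ml), ciprofloxacin (0.10 to 0.35 μg/ml) or tetracycline (0.03 to 0.20 μg/ml). After 12 h at 37°C in 5% CO2 aerobic air, CFU were counted, run in parallel with the BacTiter-Glo ATP assay. Experiments were done three times in two parallels.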

Assay [11] deals with Streptococcus intermedius. The assay is described as follows: Antimicrobial activity against Streptococcus intermedius SI006 planktonic cells harboring luxS mutant gene assessed as bacterial count at 0.08 ug/ml in presence of 0.8 nM autoinducer 4,5-dihydroxy-2,3-pentanedione (Rvb =793.3 +/- 42.40 10^8 CFU/ml). The format is functional.
For assay [12], the system named is Streptococcus intermedius. The assay is described as follows: Antimicrobial activity against Streptococcus intermedius SI006 planktonic cells harboring luxS mutant gene assessed as bacterial count at 0.06 ug/ml (Rvb =798.3 +/- 37.09 10^8 CFU/ml). The format is functional.
Assay [13] deals with Streptococcus intermedius. The experiment in a line: Antimicrobial activity against Streptococcus intermedius NCTC 11324 biofilm assessed as biofilm bacterial count at 0.02 ug/ml (Rvb =402.9 +/- 26.88 10^5 CFU/ml). The format is functional.
Assay [14] has as its system Streptococcus intermedius. The experiment in a line: Antimicrobial activity against Streptococcus intermedius NCTC 11324 planktonic cells assessed as bacterial count at 0.12 ug/ml (Rvb =771.7 +/- 35.14 10^8 CFU/ml). The format is functional. The gist of the method:
as §1

In assay [15] the test system is Streptococcus intermedius. The experiment in a line: Antimicrobial activity against Streptococcus intermedius NCTC 11324 assessed as biofilm formation at 0.04 to 0.10 ug/ml. The format is functional, organism-based. The procedure, abridged:
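Wild-type NCTC 11324 was grown overnight in TSB and inoculated into TSB with ampicillin (0.02 to 0.10 μg/ml), ciprofloxacin (0.10 to 0.28 μg/ml) or tetracycline (0.05 to 0.30 μg/ml), added at time zero. Wells held plastic coverslips and were incubated 12 h at 37°C in 5% CO2 aerobic air. Biofilm was measured as described previously. Experiments were done three times in three parallels.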

The subject of assay [16] is Streptococcus intermedius. The assay is described as follows: Antimicrobial activity against Streptococcus intermedius SI006 planktonic cells harboring luxS mutant gene assessed as bacterial count at 0.10 ug/ml in presence of 0.8 nM autoinducer 4,5-dihydroxy-2,3-pentanedione (Rvb =793.3 +/- 42.40 10^8 CFU/ml). The format is functional.
For assay [17], the system named is Streptococcus intermedius. The experiment in a line: Antimicrobial activity against Streptococcus intermedius SI006 biofilm harboring luxS mutant gene assessed as biofilm bacterial count at 0.04 ug/ml in presence of 0.8 nM autoinducer 4,5-dihydroxy-2,3-pentanedione (Rvb =413.7 +/- 24.47 10^5 CFU/ml). The format is functional.
The subject of assay [18] is Streptococcus intermedius. The experiment in a line: Antimicrobial activity against Streptococcus intermedius NCTC 11324 biofilm assessed as biofilm bacterial count at 0.04 ug/ml (Rvb =402.9 +/- 26.88 10^5 CFU/ml). The format is functional.
The subject of assay [19] is Streptococcus intermedius. The experiment in a line: Antimicrobial activity against Streptococcus intermedius NCTC 11324 biofilm assessed as biofilm bacterial count at 0.06 ug/ml (Rvb =402.9 +/- 26.88 10^5 CFU/ml). The format is functional.
Assay [20] has as its system Streptococcus intermedius. The experiment in a line: Antimicrobial activity against Streptococcus intermedius NCTC 11324 planktonic cells assessed as bacterial count at 0.10 ug/ml (Rvb =771.7 +/- 35.14 10^8 CFU/ml). The format is functional. The gist of the method:
as §1

Assay [21] deals with Streptococcus intermedius. The experiment in a line: Antimicrobial activity against Streptococcus intermedius SI006 planktonic cells harboring luxS mutant gene assessed as bacterial count at 0.06 ug/ml in presence of 0.8 nM autoinducer 4,5-dihydroxy-2,3-pentanedione (Rvb =793.3 +/- 42.40 10^8 CFU/ml). The format is functional.
In assay [22] the test system is Streptococcus intermedius. The assay is described as follows: Antimicrobial activity against Streptococcus intermedius NCTC 11324 planktonic cells assessed as bacterial count at 0.06 ug/ml (Rvb =771.7 +/- 35.14 10^8 CFU/ml). The format is functional. The gist of the method: as §1
Assay [23] concerns Streptococcus intermedius. The experiment in a line: Antimicrobial activity against Streptococcus intermedius SI006 planktonic cells harboring luxS mutant gene assessed as bacterial count at 0.08 ug/ml (Rvb =798.3 +/- 37.09 10^8 CFU/ml). The format is functional.

Each structure is given as a SMILES string. Active and inactive are the calls of the source. The rule behind the calls is not given here.

The record followed here is ChEMBL document CHEMBL1649212, “AI-2/LuxS is involved in increased biofilm formation by Streptococcus intermedius in the presence of antibiotics” (2009).

`CC1(C)S[C@@H]2[C@H](NC(=O)[C@H](N)c3ccccc3)C(=O)N2[C@H]1C(=O)O` [AMPICILLIN]: the CFU in assay [1] worked out at 459.5 ×10⁵ /ml; in assay [2], 162.1 ×10⁵ /ml; in assay [3], 8.5 ×10⁸ /ml; in [5] it was 324.1 ×10⁵ /ml; in assay [6], 10.3 ×10⁸ /ml; in assay [7], 819.2 ×10⁵ /ml. In addition, the CFU in [8] is on record as 18.4 ×10⁸ /ml; in assay [9] it was 268.6 ×10⁵ /ml; in assay [10], 43.3 ×10⁸ /ml; in assay [11], 39.1 ×10⁸ /ml; in assay [12] it was 41.8 ×10⁸ /ml; in [13], 486.2 ×10⁵ /ml. Further, the CFU came out at 20.7 ×10⁸ /ml in assay [14]; 39.6 ×10⁸ /ml in assay [16]; 686 ×10⁵ /ml in assay [17]; 621.6 ×10⁵ /ml in assay [18]; 894.7 ×10⁵ /ml in assay [19]; 45.3 ×10⁸ /ml in assay [20]. In addition, the CFU was 48.7 ×10⁸ /ml in [21], 61.2 ×10⁸ /ml in [22] and 16.4 ×10⁸ /ml in assay [23]. The Activity in assay [4] is 0.16 µg/mL. For the same molecule, in [15], the result was inactive.
